Assay results reported in ChEMBL document CHEMBL4414680, “Identification of new potent A1 adenosine receptor antagonists using a multistage virtual screening approach” (Eur J Med Chem, 2020).

Legend:
Adenosine receptor A1 [1] = target: T1, Adenosine receptor A1 (Homo sapiens, UniProt P30542); experiment: Displacement of [3H]DPCPX from human A1AR expressed in CHO cells incubated for 50 mins by radioligand binding assay; format: cell-based
T1 sequence (P30542 whole entry): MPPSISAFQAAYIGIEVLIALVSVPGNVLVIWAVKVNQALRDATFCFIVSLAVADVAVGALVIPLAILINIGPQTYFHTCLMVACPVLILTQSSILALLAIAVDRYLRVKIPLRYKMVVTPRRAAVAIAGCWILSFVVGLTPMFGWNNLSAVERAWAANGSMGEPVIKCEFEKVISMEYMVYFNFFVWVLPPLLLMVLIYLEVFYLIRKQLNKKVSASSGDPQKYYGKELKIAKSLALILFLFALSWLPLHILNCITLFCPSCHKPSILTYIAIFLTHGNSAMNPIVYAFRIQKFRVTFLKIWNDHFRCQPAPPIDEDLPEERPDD

Adenosine receptor A1 [2] = target: T1, Adenosine receptor A1; experiment: Antagonist activity at human A1AR expressed in CHO-K1 cells assessed as reduction in NECA-induced inhibition of forskolin-stimulated cAMP accumulation incubated for 30 mins by fluorescence based assay; format: functional, cell-based
In short: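 CHO-K1 cells stably expressing human A1AR, grown in F12K + 10% FBS + 800 µg/ml hygromycin B at 37 ℃/5% CO2, resuspended in HBSS with 0.1% BSA, 20 mM HEPES, 100 nM IBMX; 8000 cells/well. Ten 3-fold compound dilutions; forskolin (8 µM) plus NECA (40 nM) added, 30 min at 37 ℃. HTRF cAMP detection (Eu3+ cryptate anti-cAMP, d2-cAMP), 1 h room temperature, read at 665/615 nm.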

Adenosine receptor A2a = Adenosine receptor A2a (Homo sapiens, UniProt P29274); experiment: Displacement of [3H]ZM241385 from human A2AR expressed in CHO cells after 90 mins by radioligand binding assay; format: cell-based
Homo sapiens = species on record: Homo sapiens; experiment: Selectivity index, ratio of Ki for human A1AR expressed in CHO cells to Ki for human A2AR expressed in CHO cells by radioligand binding assay; format: cell-based

Sequence of Adenosine receptor A2a (P29274 whole entry): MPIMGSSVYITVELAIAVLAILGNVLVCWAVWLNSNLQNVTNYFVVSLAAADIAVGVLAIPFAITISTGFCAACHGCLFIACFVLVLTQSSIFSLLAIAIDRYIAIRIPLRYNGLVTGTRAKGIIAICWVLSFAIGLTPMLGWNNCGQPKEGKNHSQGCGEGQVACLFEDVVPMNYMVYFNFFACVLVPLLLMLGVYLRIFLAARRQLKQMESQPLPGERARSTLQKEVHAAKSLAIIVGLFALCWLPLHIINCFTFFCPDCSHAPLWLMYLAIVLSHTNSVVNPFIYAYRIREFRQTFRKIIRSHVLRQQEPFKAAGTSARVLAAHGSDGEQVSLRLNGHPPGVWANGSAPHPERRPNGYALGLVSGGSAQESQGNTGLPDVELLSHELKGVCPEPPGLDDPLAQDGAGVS

| SMILES | Ki (Adenosine receptor A1 [1]) [µM] | IC50 (Adenosine receptor A1 [2]) [µM] | Ki (Adenosine receptor A2a) [µM] | Ratio Ki (Homo sapiens) |
| --- | --- | --- | --- | --- |
| CCCN(CCC)c1c(-c2ccccc2)c2cc(Cl)ccc2[nH]c1=O | 25.7 |  |  |  |
| Cc1cc(=O)n2c(n1)NC(Nc1cccc(C)c1C)=NC2c1ccc(F)cc1 (stereo unspecified) | 3.24 |  |  |  |
| COc1ccccc1CNC(=O)c1cc(Nc2ccccc2C)nc2ccccc12 | 1.12 |  |  |  |
| CC(C)C(=O)Nc1nc2n(n1)C(c1ccccc1Cl)C=C(c1ccccc1)N2 (stereo unspecified) | 32.4 |  |  |  |
| CC(C)CN1C(=O)/C(=C/c2c(NCCc3ccccc3)nc3ccccn3c2=O)SC1=S | 13.5 |  |  |  |
| C=CCn1c(SCc2ccccn2)nc2c([nH]c3ccccc32)c1=O | 0.708 | 1.26 | > 100 | < 0.01 |
| COc1ccc(-c2cc(-c3cccc(Br)c3)c(C#N)c(N)n2)cc1 | 0.209 | 1.86 | 38 | 0.006 |
| Cc1ccc(C(=O)Nc2c(C(=O)NC3CCCC3)[nH]c3ccc(C)cc23)cc1 | 0.513 | 3.09 | > 100 | < 0.01 |
| COc1ccc(/C=C/c2ccnc3nc(N4CCCCC4)[nH]c(=O)c23)cc1 | 3.02 |  |  |  |
| CCC(C(=O)n1nc(-c2ccccc2)nc1N)c1ccccc1 (stereo unspecified) | 10.7 |  |  |  |
| Oc1ccccc1Nc1nc(-c2ccccc2)c2cc(Cl)ccc2n1 | 20 |  |  |  |
| O=C(Cn1cc(-c2ccccc2)c2ncn(C3CC3)c(=O)c21)NCc1ccc(F)cc1 | 0.589 | 2.82 | 36.3 | 0.016 |
| N#Cc1c(N)nc2c(c1-c1ccc3c(c1)OCO3)CCCC2 | 0.0741 | 0.417 | > 100 | < 0.001 |
| Cc1ccc(C2=CC(c3ccccc3Cl)n3nc(CCCO)nc3N2)cc1 (stereo unspecified) | 18.6 |  |  |  |
| O=C1CC(C(=O)Nc2ccccc2)c2c(nc(SCc3ccccc3F)[nH]c2=O)N1 (stereo unspecified) | 7.24 |  |  |  |
| O=c1[nH]c(N2CCCC2)nc2nccc(-c3ccc(Cl)cc3)c12 | 0.776 | 1.48 | > 100 | < 0.01 |
| Cc1cc(C)nc(Nc2nc(-c3ccccc3)c3ccc(Cl)cc3n2)n1 | 6.92 |  |  |  |
| CCOC(=O)N1CCN(c2cc(NC3CCCCC3)c3c4c(onc24)-c2ccccc2C3=O)CC1 | 19.5 |  |  |  |
